Measurements pooled from the literature.
Each line is one published result; the experiments were not run side by side.
Matrix: plasma

O=C1CCC(N2Cc3cc(C4CCN(Cc5ccccc5)CC4)ccc3C2=O)C(=O)N1 (centres unmarked) — Cmax (male Sprague-Dawley rat; intravenous, 1 mg/kg): 113 ng/mL
CNC(=O)c1cc(Oc2ccc(NC(=O)Nc3ccc(Cl)c(C(F)(F)F)c3)cc2)ccn1 — Cmax (male Sprague-Dawley rat; oral, 100 mg/kg, single dose): 956 ng/mL
CCCCC(=O)Nc1ccc(-c2ccc3ncn(CCC)c(=O)c3c2)cn1 — Cmax (male rat; intravenous, 2.5 mg/kg): 3090 ng/mL
C[C@@]12C[C@@]3(O)O[C@@H](O1)[C@]1(COC(=O)c4ccccc4)[C@H]3C[C@@]12O[C@@H]1O[C@H](CO)[C@@H](O)[C@H](O)[C@H]1O — Cmax (male Sprague-Dawley rat; oral, 80 mg/kg): 1.13 ng/mL
Cc1cc2c(C(N)=O)cccc2n1-c1nc2c(c(NCc3ccccc3)n1)CCCN2 — Cmax (male Sprague-Dawley rat; intravenous, 1 mg/kg, single dose): 802 ng/mL
CC(=O)O[C@@H]1CC[C@@]2(C)[C@@H](CC[C@]3(C)[C@@H]2C(=O)C=C2[C@@H]4[C@@H](C)[C@H](C)CC[C@]4(C)CC[C@]23C)[C@@]1(C)C(=O)O — Cmax (female Wistar rat; oral, 1 mg/kg, single dose): 3360 ng/mL
C=CCn1c(=O)c2cnc(Nc3ccc(N4CCN(C)CC4)cc3)nc2n1-c1ccc2c(n1)[C@@](O)(CC)CC2 — Cmax (rat; oral, 60 mg/kg): 4 µM
Nc1ccn([C@@H]2O[C@H](CO)[C@@H](O)C2(F)F)c(=O)n1 — Cmax (male Sprague-Dawley rat; intraperitoneal, 5 mg/kg): 12500 ng/mL
CONC(=O)c1cccc2c1cc(C)n2-c1nc2c(c(NCc3ccccc3)n1)CCCN2 — Cmax (male Sprague-Dawley rat; oral, 10 mg/kg, single dose): 23.4 ng/mL
C[C@H]1[C@@H](O)O[C@@H]2O[C@@]3(C)CC[C@H]4[C@H](C)CC[C@@H]1[C@@]24OO3 — Cmax (male Sprague-Dawley rat; oral, 10 mg/kg): 169 ng/mL
CCCc1nc2c(C)cc(-c3nc4ccccc4n3C)cc2n1Cc1ccc(-c2ccccc2C(=O)O)cc1 — Cmax (male Sprague-Dawley rat; oral, 8 mg/kg, single dose): 136 ng/mL
COc1cc(C2C3=C(COC3=O)N(CCO)c3cc4c(cc32)CCC4)cc(OC)c1OC (centres unmarked) — Cmax (female Sprague-Dawley rat; intraperitoneal, 50 mg/kg): 915 ng/mL
COc1cc(-c2cc(C(C)=O)n3ccccc23)c(OC)cc1Cn1ccnc1 — Cmax (male Sprague-Dawley rat; intravenous, 5 mg/kg): 4120 ng/mL
CC[C@@H]([C@H](C)O)n1ncn(-c2ccc(N3CCN(c4ccc(OC[C@@H]5CO[C@@](Cn6cncn6)(c6ccc(F)cc6F)C5)cc4)CC3)cc2)c1=O — Cmax (Sprague-Dawley rat; oral, 40 mg/kg): 703 ng/mL
COc1ccc(N(Cc2csc(-c3ccccc3)n2)C(=O)CCCCCC(=O)NO)cc1 — Cmax (female Sprague-Dawley rat; intravenous, 5 mg/kg): 150 ng/mL
COc1nc(-c2cccc(-c3ccccc3)c2C)ccc1CNCCNC(=O)CCCCCCCCCCC(=O)N1CCN(CCNC(=O)c2cc3c(=O)n4cccc(C)c4nc3n(CCc3cccs3)c2=N)CC1 — Cmax (male Sprague-Dawley rat; intravenous, 2 mg/kg): 1800 ng/mL
C[C@H]1Oc2cc(cnc2N)-c2c(nn(C)c2C#N)CN(C)C(=O)c2ccc(F)cc21 — Cmax (Sprague-Dawley rat; intravenous, 1 mg/kg, single dose): 2250 ng/mL
